A selection follows.
Apaf-1 act: activates human Apaf-1 apoptosome. O14727. Apaf-1 apoptosome caspase-3 activation, DEVD-Rh110 fluorescence; hits give low values. activity change, negative = activation, % at 20 µM. actives 0.31% (n = 330,000). AID 489031;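 active = activity change at or below -40% at 20 µM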
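Material: reconstituted apoptosome of Apaf-1, cytochrome c, caspase-9, procaspase-3; times: 30 min preincubation, 50 min reaction, room temperature; measured by: fluorescence, 540 nm emission, 480 nm excitation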
Rh110 interf act: interferes with Rh110 fluorescence, flagging false Apaf-1 activators; Rh110 fluorescence interference, quenched caspase reaction, Ex480/Em540; 980 tested, under 10 active; shares compounds with Apaf-1 act; fluorescence interference (activity change), % at 20 µM, hits read low;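 active = mean activity change at or below -40% when tested at 20 µM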
Apaf-1 act conf: confirmation of human Apaf-1 activators; shares compounds with Apaf-1 act; reconstituted apoptosome caspase-3 activity, DEVD-Rh110 fluorescence; hits give low values; activity change, negative = activation, % at 20 µM; actives 5% (n = 980); AID 504617;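 active = mean activity change at or below -40%, meaning activation of 40% or more, at 20 µM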
* hit, by the source's call; . = not tested or not shown.

SMILES | Apaf-1 act | Rh110 interf act | Apaf-1 act conf
NS(=O)(=O)c1ccc(NC(=O)c2ccc3nccnc3c2)cc1 | -43.7* | 0.6 | 2.5
CCC(CO)Oc1cc(NCc2ccc(C)cc2)c2ncn(C(C)C)c2c1 (stereo not drawn) | 41.0 | . | .
O=C1CC(CC(=O)N/N=C/c2ccccc2[N+](=O)[O-])=NN1 | 45.9 | . | .
Cc1[nH]c2ccc(C(=O)NCC(C)(C)N3CCOCC3)cc2c1C | -519.3* | 0.3 | 7.7
O=C(COC(=O)Cc1ccsc1)Nc1ccc(F)cc1Cl | -52.1* | -7.2 | 9.8
COc1ccc(-n2nc3ccc(N)cc3n2)cc1Cl | 95.4 | . | .
CCN(CC)c1ccc(C=Nc2ccc(N(C)C)cc2)c(O)c1 | 44.5 | . | .
CCCCNc1c(-c2ccc(SC3CCCCC3)cc2)nc2cnccn12 | 41.7 | . | .
CC(C)[C@H](CO)Nc1nc(Nc2ccc(Cl)c(C(=O)O)c2)c2ncn(C(C)C)c2n1 | 43.7 | . | .
CS(=O)(=O)N(CC(=O)Nc1ccccc1C(=O)N1CCOCC1)c1cccc(F)c1 | -57.3* | 3.5 | -0.8
OCCNC(=S)Nc1ccc2nsnc2c1 | 96.9 | . | .
C=CCn1c(SCC(=O)N(CC)C2CCS(=O)(=O)C2)nnc1-c1ccccc1 (stereo not drawn) | 61.4 | . | .
CC(C)=CCC1=C(OCC(=O)O)C(=O)c2ccccc2C1=O | 95.3 | . | .
N#Cc1c(NCCO)nc(NCc2ccccc2)c2c1CCN(Cc1ccccc1)C2 | 60.0 | . | .
COc1cc2c(C#N)c(N3CCCCC3)nc(N)c2c(N)n1 | 97.3 | . | .
CCOc1ccc(-n2nc3ccc(N)cc3n2)cc1 | 84.5 | . | .
Nc1c(C(=O)NCCN2CCOCC2)c2nc3ccccc3nc2n1CCc1ccccc1F | 43.3 | . | .
Cc1ccc(C)c(NC(=S)Nc2cccc3cnccc23)c1 | 95.7 | . | .
Cc1ccc(NC(=O)N2CCCC2C(=O)Nc2ccc3c(c2)OCCO3)cc1 (stereo not drawn) | -82.8* | -1.2 | 10.5
COc1cccc2sc3cc(C#CC4(O)CCCCC4)ccc3c(=O)c12 | 40.1 | . | .
CCN(CC)c1nc(N)c2c(N)nc(OC)cc2c1C#N | 46.4 | . | .
Nc1cc(N)c(OCC(F)(F)F)cc1OCC(F)(F)F | 83.9 | . | .
CC(=O)N(Cc1ccc(F)cc1)C1=C(NCCc2ccccc2)C(=O)c2ccccc2C1=O | 77.9 | . | .
CCOc1ccc(S(=O)(=O)N2CCCCC2)cc1NC(=O)C1=COCCO1 | -131.3* | 18.1 | 19.1
C#CCOCCOCCOCCNc1nc(N2CCN(C(=O)[C@H](CCCCN)n3cc([C@@H](N)[C@H](C)CC)nn3)CC2)nc(N2CCN(C(=O)[C@H](CCC(=O)O)n3cc([C@@H](N)CCCCN)nn3)CC2)n1 | 47.4 | . | .
SMILES | Apaf-1 act | Rh110 interf act | Apaf-1 act conf
Cn1/c(=N/NC(=O)c2ccccc2F)sc2ccccc21 | -71.6* | 5.1 | 1.8
CCOC(=O)c1c(CSC(=N)N)n(-c2ccc(C)cc2)c2cc(Br)c(OC(C)=O)cc12 | 45.8 | . | .
Cn1c(Cc2ccccc2)n[nH]c1=S | 41.5 | . | .
CC(C)N1CCN(Cc2cnc(-c3ccccc3)s2)CC1CCO (stereo not drawn) | -45.5* | 0.1 | 8.8
CC(CCC(C)C(C)(C)C)[C@@H]1CC[C@H]2C3C[C@H](OS(O)(=S)=S)[C@H]4C[C@H](OS(O)(=S)=S)[C@@H](OS(O)(=S)=S)C[C@]4(C)[C@H]3CC[C@]12C (stereo partly drawn) (tested in a mixture with another compound) | 86.8 | . | .
CCN(CC)S(=O)(=O)c1cccc(NC(=O)C2SC(=Nc3ccc(C)cc3C)C(C(=O)NCC3CCCO3)=C2N)c1 (stereo not drawn) | 45.2 | . | .
Cc1cccn2c(=O)c3cc(C(=O)NC4CCCCC4)c(=N)n(Cc4ccccc4)c3nc12 | 57.3 | . | .
N#Cc1ccc(C23CC4(C2)[C@H](CN(CC2CCCCC2)[C@@H]4c2ccccc2)C3c2ccc(C(F)(F)F)cc2)cc1 (stereo partly drawn) | 42.3 | . | .
Nc1c(N2CCCC2)cc(Cl)c2nonc12 | 95.7 | . | .
C=CCn1c(N)c(C(=O)OC(C)(C)C)c2nc3ccccc3nc21 | 67.3 | . | .
Oc1ccc(Cl)cc1CNc1cccc2cccnc12 | 91.3 | . | .
COc1ccc(N2C(=O)CCC(C(=O)O)C2c2ccccc2OC)cc1 (stereo not drawn) | -172.2* | -1.6 | 5.9
O=C1CCCC2=C1C1(O)C(=O)c3ccccc3C1(O)O2 (stereo not drawn) | 92.1 | . | .
Cc1cccc(NC2=C(NC(=O)c3ccccc3)C(=O)c3ccccc3C2=O)c1 | 73.4 | . | .
NC(=S)NNc1cccc2cccnc12 | 76.3 | . | .
CC(=O)Nc1ccc(NC(=O)C2CC(=O)Nc3nc4ccccc4n32)cc1 (stereo not drawn) | -43.4* | 5.8 | 9.0
Cc1ccc(SCC(=O)Nc2nccs2)cc1 | -524.1* | -5.2 | 9.3

Screening results (PubChem BioAssay)
